Laboratory results as given in ChEMBL document CHEMBL1152697, “Design, synthesis and SAR studies of 4-allyoxyaniline amides as potent 15-lipoxygensae inhibitors” (Bioorg Med Chem, 2009).

Assay: Inhibition of soybean 15-lipoxygenase
Set-up: species or system Glycine max
How it was run: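 Soybean 15-lipoxygenase (final 167 U/mL) in 0.1 M borate buffer pH 9, linoleic acid substrate (final 134 μM), 20 ± 1 °C. Compounds added in DMSO (final 1%), DMSO-only controls, inhibitor plus substrate as blank. Absorbance at 234 nm read for 60 s after enzyme addition. Enzyme kept on ice. At least six control tubes and triplicate tubes per inhibitor. IC50 by linear interpolation around 50% activity, mean ± SD.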

IC50 [µM]	Compound
6.2	C=CCOc1ccc(OC(=O)c2ccccc2)cc1
12.9	C=CCOc1ccc(NC(=O)C(C)C)cc1
0.67	C=CCOc1ccc(NC(=O)C23CC4CC(CC(C4)C2)C3)cc1
10.1	C=CCOc1ccc(NC(=O)c2ccc(C)cc2)cc1
4.1	C=CCOc1ccc(NC(=O)C2CCCC2)cc1
3.3	C=CCOc1ccc(NC(=O)c2ccccc2)cc1
6.4	C=CCOc1ccc(NC(=O)C2CCCCC2)cc1
17	C=CCOc1ccc(NC(=O)c2cccc(OC)c2)cc1
13.8	C=CCOc1ccc(NC(=O)c2ccc(OC)cc2)cc1
8.1	C=CCOc1ccc(NC(=O)c2cccc(Cl)c2)cc1
7	C=CCc1ccc(OC(=O)c2ccccc2)c(OC)c1 [EUGENYL BENZOAT]
6.7	C=CCOc1ccc(NC(=O)c2cccc(C)c2)cc1
38.2	C=CCc1ccc(O)c(OC)c1 [EUGENOL]
2.2	C=CCOc1ccc(NC(=O)C2CCC2)cc1
6.1	C=CCOc1ccc(NC(=O)C2CC2)cc1
3.8	C=CCOc1ccc(NC(=O)c2ccc(F)cc2)cc1
96.1	C=CCc1ccc(OC)c(OC)c1 [METHYLEUGENOL]
6.7	C=CCc1ccc(OC(=O)c2ccccc2)cc1
5.6	C=CCOc1ccc(NC(=O)c2cccc(F)c2)cc1
8.8	C=CCOc1ccc(NC(=O)c2ccc(Cl)cc2)cc1

Compound	IC50 [µM]
C=CCc1ccc(OC)cc1 [ESTRAGOLE]	64.1
